How the values were obtained:
[1] = test system: MDA-MB-175-VII; test: Anticancer activity against human MDA-MB-175-VII cells assessed as cell doubling measured for 72 hrs by DAPI staining based analysis; type: functional
[2] = test system: SNB-75; test: Anticancer activity against human SNB-75 cells assessed as cell growth inhibition measured after 72 hrs by DAPI staining based analysis; type: functional
[3] = test system: NCI-H630; test: Anticancer activity against human NCI-H630 cells assessed as cell growth inhibition measured after 72 hrs by DAPI staining based analysis; type: functional
[4] = test system: SNU-16; test: Anticancer activity against human SNU-16 cells assessed as cell growth inhibition measured after 72 hrs by DAPI staining based analysis; type: functional
[5] = test system: NCI-H747; test: Anticancer activity against human NCI-H747 cells assessed as cell doubling measured for 72 hrs by DAPI staining based analysis; type: functional
[6] = test system: SNU-387; test: Anticancer activity against human SNU-387 cells assessed as cell doubling measured for 72 hrs by DAPI staining based analysis; type: functional
[7] = test system: SCaBER; test: Anticancer activity against human SCaBER cells assessed as cell growth inhibition measured after 72 hrs by DAPI staining based analysis; type: functional
[8] = test system: NCI-H630; test: Anticancer activity against human NCI-H630 cells assessed as cell doubling measured for 72 hrs by DAPI staining based analysis; type: functional
[9] = test system: OVCAR-4; test: Anticancer activity against human OVCAR-4 cells assessed as cell growth inhibition measured after 72 hrs by DAPI staining based analysis; type: functional
[10] = test system: Y79; test: Anticancer activity against human Y79 cells assessed as cell growth inhibition measured after 72 hrs by DAPI staining based analysis; type: functional
[11] = test system: BT-474; test: Anticancer activity against human BT-474 cells assessed as cell doubling measured for 72 hrs by DAPI staining based analysis; type: functional
[12] = test system: DB; test: Anticancer activity against human DB cells assessed as cell growth inhibition measured after 72 hrs by DAPI staining based analysis; type: functional
In short: (§1)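 Cells seeded, DAPI-stained DNA content of fixed cells read by imaging 24 h after seeding (T0), and again after a further 72 h exposure to a range of drug concentrations (T72). T72 values were normalized to T0. Curve fits gave the concentration producing 50% growth inhibition relative to T0 and Ymax (GI50).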

[13] = test system: SK-OV-3; test: Antitumor activity against human SK-OV-3 cells in xenograft model assessed as difference between median time to endpoint time of treated versus control group at 125 mg/kg; type: functional
[14] = test system: THP-1; test: Anticancer activity against human THP-1 cells assessed as cell doubling measured for 72 hrs by DAPI staining based analysis; type: functional
[15] = test system: SW1417; test: Anticancer activity against human SW1417 cells assessed as cell doubling measured for 72 hrs by DAPI staining based analysis; type: functional
[16] = test system: U-251; test: Anticancer activity against human U-251 cells assessed as cell growth inhibition measured after 72 hrs by DAPI staining based analysis; type: functional
[17] = test system: HCT-15; test: Anticancer activity against human HCT-15 cells assessed as cell doubling measured for 72 hrs by DAPI staining based analysis; type: functional
[18] = test system: LOX IMVI; test: Anticancer activity against human LOX IMVI cells assessed as cell growth inhibition measured after 72 hrs by DAPI staining based analysis; type: functional
[19] = test system: Detroit 562; test: Anticancer activity against human Detroit 562 cells assessed as cell growth inhibition measured after 72 hrs by DAPI staining based analysis; type: functional; in short: as §1
[20] = test system: NCI-H716; test: Anticancer activity against human NCI-H716 cells assessed as cell doubling measured for 72 hrs by DAPI staining based analysis; type: functional
[21] = molecular target: T1, Centromere-associated protein E (Homo sapiens, UniProt Q02224); test: Inhibition of microtubule-stimulated ATPase activity of C-terminal 6-his-tagged CENP-E (2 to 340 residues)(unknown origin) expressed in Escherichia coli BL21(DE3) in presence of ATP
T1 sequence (Q02224 whole entry, the tested form may be a part): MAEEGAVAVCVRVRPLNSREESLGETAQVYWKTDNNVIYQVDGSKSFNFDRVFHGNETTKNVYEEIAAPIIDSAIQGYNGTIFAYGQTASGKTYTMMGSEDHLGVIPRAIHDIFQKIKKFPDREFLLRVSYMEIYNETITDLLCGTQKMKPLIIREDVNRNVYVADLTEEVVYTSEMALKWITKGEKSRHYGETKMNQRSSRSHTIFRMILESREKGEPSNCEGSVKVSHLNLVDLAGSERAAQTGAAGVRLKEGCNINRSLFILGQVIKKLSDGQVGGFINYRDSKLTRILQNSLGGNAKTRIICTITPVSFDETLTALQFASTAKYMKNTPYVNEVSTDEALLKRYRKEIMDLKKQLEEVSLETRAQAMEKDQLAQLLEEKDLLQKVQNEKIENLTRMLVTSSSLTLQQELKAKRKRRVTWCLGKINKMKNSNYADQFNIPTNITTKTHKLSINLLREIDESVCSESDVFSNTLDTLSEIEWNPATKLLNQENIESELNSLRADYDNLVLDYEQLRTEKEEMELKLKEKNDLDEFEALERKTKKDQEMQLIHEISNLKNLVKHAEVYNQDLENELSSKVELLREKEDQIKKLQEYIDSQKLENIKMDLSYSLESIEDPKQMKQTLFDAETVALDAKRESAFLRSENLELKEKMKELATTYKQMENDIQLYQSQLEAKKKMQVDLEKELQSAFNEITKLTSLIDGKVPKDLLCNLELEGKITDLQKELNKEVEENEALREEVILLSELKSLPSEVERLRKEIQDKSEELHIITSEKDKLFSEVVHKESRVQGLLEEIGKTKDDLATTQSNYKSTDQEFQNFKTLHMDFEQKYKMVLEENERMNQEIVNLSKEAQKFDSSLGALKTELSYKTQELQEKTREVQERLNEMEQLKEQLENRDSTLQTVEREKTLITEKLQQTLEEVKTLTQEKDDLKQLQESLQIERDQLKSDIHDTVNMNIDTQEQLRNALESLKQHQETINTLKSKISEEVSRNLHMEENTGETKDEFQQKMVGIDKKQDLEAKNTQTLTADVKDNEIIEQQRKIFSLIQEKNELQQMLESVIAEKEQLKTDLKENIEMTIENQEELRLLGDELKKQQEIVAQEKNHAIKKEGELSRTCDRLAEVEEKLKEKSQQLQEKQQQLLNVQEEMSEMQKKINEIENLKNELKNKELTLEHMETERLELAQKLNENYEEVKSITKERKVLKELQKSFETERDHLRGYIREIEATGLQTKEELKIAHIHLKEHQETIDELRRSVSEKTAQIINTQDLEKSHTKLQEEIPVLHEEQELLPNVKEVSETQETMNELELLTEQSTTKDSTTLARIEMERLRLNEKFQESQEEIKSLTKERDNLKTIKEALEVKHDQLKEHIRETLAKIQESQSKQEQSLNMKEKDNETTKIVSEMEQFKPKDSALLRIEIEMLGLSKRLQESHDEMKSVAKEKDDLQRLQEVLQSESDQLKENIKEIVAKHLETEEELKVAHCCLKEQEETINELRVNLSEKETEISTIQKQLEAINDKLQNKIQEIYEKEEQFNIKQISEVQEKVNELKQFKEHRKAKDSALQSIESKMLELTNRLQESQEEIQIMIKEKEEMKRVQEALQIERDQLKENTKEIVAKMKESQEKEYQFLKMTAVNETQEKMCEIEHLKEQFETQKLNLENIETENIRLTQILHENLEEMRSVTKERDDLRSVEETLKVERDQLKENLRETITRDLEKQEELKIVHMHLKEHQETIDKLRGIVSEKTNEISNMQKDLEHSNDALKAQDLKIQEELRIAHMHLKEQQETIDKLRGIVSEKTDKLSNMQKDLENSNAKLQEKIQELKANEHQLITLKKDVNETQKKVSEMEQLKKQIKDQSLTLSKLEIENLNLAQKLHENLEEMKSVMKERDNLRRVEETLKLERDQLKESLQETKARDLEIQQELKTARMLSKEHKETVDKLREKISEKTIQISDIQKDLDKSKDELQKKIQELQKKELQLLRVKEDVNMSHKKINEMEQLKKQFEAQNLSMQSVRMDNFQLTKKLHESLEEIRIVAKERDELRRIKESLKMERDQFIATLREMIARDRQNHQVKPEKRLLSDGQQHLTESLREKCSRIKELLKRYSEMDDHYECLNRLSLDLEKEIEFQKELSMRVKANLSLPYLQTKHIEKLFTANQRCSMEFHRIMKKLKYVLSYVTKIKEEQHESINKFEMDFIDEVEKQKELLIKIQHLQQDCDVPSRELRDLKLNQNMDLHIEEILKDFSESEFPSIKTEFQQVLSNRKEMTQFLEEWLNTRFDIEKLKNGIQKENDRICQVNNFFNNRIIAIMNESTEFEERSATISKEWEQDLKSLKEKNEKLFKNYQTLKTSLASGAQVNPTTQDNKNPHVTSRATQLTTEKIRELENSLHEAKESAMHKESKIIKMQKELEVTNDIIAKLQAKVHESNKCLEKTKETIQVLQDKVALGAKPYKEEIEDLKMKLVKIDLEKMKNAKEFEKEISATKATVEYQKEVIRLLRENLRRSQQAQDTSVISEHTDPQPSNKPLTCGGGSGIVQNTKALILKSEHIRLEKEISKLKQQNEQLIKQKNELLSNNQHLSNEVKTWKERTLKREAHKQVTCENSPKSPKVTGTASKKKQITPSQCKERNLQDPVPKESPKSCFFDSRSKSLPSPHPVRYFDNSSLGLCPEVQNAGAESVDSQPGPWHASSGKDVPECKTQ
In short: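 Steady-state ATPase of CENP-E motor domain, residues 2–340 with C-terminal 6-His tag, expressed in E. coli BL21(DE3). Run at 1 nM enzyme, 500 μM ATP and 5 μM paclitaxel-stabilized microtubules in PEM25 (25 mM PIPES-K pH 6.8, 2 mM MgCl2, 1 mM EGTA) plus 10 μM paclitaxel. IC50 taken from concentration-response curves.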

[22] = test system: NCI-H661; test: Anticancer activity against human NCI-H661 cells assessed as cell doubling measured for 72 hrs by DAPI staining based analysis; type: functional
[23] = test system: A549; test: Anticancer activity against human A549 cells assessed as cell doubling measured for 72 hrs by DAPI staining based analysis; type: functional
[24] = test system: UMUC3; test: Anticancer activity against human UM-UC-3 cells assessed as cell doubling measured for 72 hrs by DAPI staining based analysis; type: functional
[25] = test system: HuP-T4; test: Anticancer activity against human HuP-T4 cells assessed as cell doubling measured for 72 hrs by DAPI staining based analysis; type: functional
[26] = test system: 639-V; test: Anticancer activity against human 639-V cells assessed as cell doubling measured for 72 hrs by DAPI staining based analysis; type: functional
[27] = molecular target: T1, Centromere-associated protein E; test: Uncompetitive binding affinity to C-terminal 6-his-tagged CENP-E (2 to 340 residues)(unknown origin) expressed in Escherichia coli BL21(DE3) assessed as apparent inhibition constant in presence of ATP; details: read-out: Ki(app)
[28] = test system: HCC70; test: Anticancer activity against human HCC70 cells assessed as cell doubling measured for 72 hrs by DAPI staining based analysis; type: functional
[29] = test system: SiHa; test: Anticancer activity against human SiHa cells assessed as cell doubling measured for 72 hrs by DAPI staining based analysis; type: functional
[30] = test system: NCI-H508; test: Anticancer activity against human NCI-H508 cells assessed as cell doubling measured for 72 hrs by DAPI staining based analysis; type: functional
[31] = test system: RD; test: Anticancer activity against human RD cells assessed as cell doubling measured for 72 hrs by DAPI staining based analysis; type: functional
[32] = test system: HeLa; test: Anticancer activity against human HeLa cells assessed as cell doubling measured for 72 hrs by DAPI staining based analysis; type: functional
[33] = test system: SW480; test: Anticancer activity against human SW480 cells assessed as cell doubling measured for 72 hrs by DAPI staining based analysis; type: functional
[34] = test system: UMUC3; test: Anticancer activity against human UM-UC-3 cells assessed as cell growth inhibition measured after 72 hrs by DAPI staining based analysis; type: functional
[35] = test system: SNU-449; test: Anticancer activity against human SNU-449 cells assessed as cell growth inhibition measured after 72 hrs by DAPI staining based analysis; type: functional
[36] = test system: NCI-H508; test: Anticancer activity against human NCI-H508 cells assessed as cell growth inhibition measured after 72 hrs by DAPI staining based analysis; type: functional
[37] = test system: Hep 3B2; test: Anticancer activity against human Hep3B cells assessed as cell growth inhibition measured after 72 hrs by DAPI staining based analysis; type: functional
[38] = test system: Capan-2; test: Anticancer activity against human Capan-2 cells assessed as cell doubling measured for 72 hrs by DAPI staining based analysis; type: functional
[39] = test system: NCI-H146; test: Anticancer activity against human NCI-H146 cells assessed as cell growth inhibition measured after 72 hrs by DAPI staining based analysis; type: functional

GI50 [3]: 47 nM | GI50 [4]: 18 nM | GI50 [9]: 30 nM | GI50 [16]: 26 nM | IC50 [21]: 2.3 nM | Ki [27]: 3.2 nM | GI50 [35]: 236 nM | GI50 [36]: 32 nM | GI50 [39]: 5230 nM
Compound: CC(C)Oc1ccc(C(=O)N[C@H](CNC(=O)CN(C)C)Cc2ccc(-c3cn4cccc([C@H](C)O)c4n3)cc2)cc1Cl [GSK-923295A]
Activity [1]: 1.15 | GI50 [2]: 26 nM | Activity [5]: 2.19 | Activity [6]: 1.21 | GI50 [7]: 54 nM | Activity [8]: 2.04 | GI50 [10]: 70 nM | Activity [11]: 1.17 | GI50 [12]: 21 nM | Time [13]: >95 days | Activity [14]: 1.38 | Activity [15]: 1.94 | Activity [17]: 4.01 | GI50 [18]: 25 nM | GI50 [19]: 35 nM | Activity [20]: 1.41 | Activity [22]: 1.56 | Activity [23]: 3.53 | Activity [24]: 2.44 | Activity [25]: 1.09 | Activity [26]: 3.86 | Activity [28]: 1.35 | Activity [29]: 2.36 | Activity [30]: 3.01 | Activity [31]: 2.56 | Activity [32]: 2.83 | Activity [33]: 2.21 | GI50 [34]: 23 nM | GI50 [37]: 164 nM | Activity [38]: 1.89
